Substitutions are numbered along the chain they refer to. Primed or numbered codes have the meaning given here. No end group written: not given here. FITC′ = fluorescein isothiocyanate

One test has as its target T1, rTAP1/TAP2a(E218M) (Rattus norvegicus, UniProt P36370+P36372, E218M).
T1 sequence (P36370 1-725): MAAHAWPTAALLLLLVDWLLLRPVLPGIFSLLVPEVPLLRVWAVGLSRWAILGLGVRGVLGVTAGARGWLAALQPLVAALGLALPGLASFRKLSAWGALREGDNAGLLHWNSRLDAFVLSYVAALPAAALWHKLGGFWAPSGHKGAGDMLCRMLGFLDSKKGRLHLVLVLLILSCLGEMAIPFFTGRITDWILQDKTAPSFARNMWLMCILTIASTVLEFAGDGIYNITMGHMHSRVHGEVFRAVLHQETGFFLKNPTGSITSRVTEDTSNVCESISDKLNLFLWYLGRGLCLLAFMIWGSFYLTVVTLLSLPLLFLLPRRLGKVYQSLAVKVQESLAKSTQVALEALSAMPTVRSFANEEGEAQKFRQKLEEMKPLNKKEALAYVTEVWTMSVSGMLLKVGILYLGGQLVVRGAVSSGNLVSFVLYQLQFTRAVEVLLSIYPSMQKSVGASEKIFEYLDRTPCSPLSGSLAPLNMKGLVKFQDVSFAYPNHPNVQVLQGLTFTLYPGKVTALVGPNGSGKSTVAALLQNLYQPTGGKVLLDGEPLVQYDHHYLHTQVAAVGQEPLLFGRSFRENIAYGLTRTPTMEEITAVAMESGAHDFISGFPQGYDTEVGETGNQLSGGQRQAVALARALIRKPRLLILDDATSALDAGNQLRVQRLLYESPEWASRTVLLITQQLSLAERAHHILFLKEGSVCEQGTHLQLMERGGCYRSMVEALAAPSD
T1 sequence (P36372 1-703 E218M): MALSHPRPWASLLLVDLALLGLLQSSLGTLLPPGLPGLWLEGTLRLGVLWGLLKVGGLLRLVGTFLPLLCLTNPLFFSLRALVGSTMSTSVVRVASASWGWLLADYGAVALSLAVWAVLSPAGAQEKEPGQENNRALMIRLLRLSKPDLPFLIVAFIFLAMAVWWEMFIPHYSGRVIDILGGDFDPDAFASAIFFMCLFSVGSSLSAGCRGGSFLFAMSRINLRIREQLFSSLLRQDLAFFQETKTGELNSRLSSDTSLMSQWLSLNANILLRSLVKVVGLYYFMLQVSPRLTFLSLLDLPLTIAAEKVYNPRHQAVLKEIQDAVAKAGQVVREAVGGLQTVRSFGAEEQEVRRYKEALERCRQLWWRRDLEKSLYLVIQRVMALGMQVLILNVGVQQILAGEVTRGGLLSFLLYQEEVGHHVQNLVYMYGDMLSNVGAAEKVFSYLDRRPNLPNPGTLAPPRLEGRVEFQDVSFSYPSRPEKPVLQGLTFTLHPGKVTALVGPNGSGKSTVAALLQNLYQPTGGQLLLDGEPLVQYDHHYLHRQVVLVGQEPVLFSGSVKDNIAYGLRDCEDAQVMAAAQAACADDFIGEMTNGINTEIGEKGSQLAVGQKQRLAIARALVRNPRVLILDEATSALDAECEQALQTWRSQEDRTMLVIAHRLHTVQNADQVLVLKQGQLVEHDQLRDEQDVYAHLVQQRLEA
As to the kind of experiment: Peptide transport assay, E218M mutant. It counts as biochemical. Conditions: FITC-labeled peptide 1 μM, 37 °C, 5 min, with or without 5 mM ATP. An outline of the steps:
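Sf21 cells were grown to confluence and infected with baculoviruses (MOI 5–20) expressing His-tagged rTAP1 and Flag-tagged rTAP2 variants; microsomes were made after 72 h. Lysis was in 1% NP40, and glycosylated peptide was recovered on Con A-Sepharose. Fluorescence was read in triplicate to give +ATP/−ATP ratios, normalized to wild type (100%) and TAP-free microsomes (0%). Paired two-tailed t-tests were applied.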

The target in the next test is T2, rTAP1/TAP2a (wild type) (Rattus norvegicus, UniProt P36370+P36372).
T2 sequence (P36370 1-725): T1 sequence (P36370 1-725)
T2 sequence (P36372 1-703): T1 sequence (P36372 1-703 E218M) with M218E
In words: Competitive inhibition of TC6R crosslinking, wild type TAP. In kind it is binding. An outline of the steps: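 Rat TAP1/TAP2a expressed in baculovirus-infected Sf21 microsomes. Microsomes were incubated with 1 μM FITC-lysine peptide with Cys at position 6, plus unlabeled competitor peptide, on ice for 10 min in PBS pH 7.4. BMOE was added (0.2 mM final) for 10 min at room temperature and quenched with 10 mM DTT. Products were resolved by SDS-PAGE and fluorescence imaged at 520 nm.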

In test [1] the target is T3, wild type rat TAP1/TAP2a complex (rat) (UniProt P36370).
T3 sequence (P36370 whole entry, looked up): T1 sequence (P36370 1-725)
T3 sequence (P36372 whole entry, looked up): T1 sequence (P36372 1-703 E218M) with M218E
In words: cross-linking.

In the next test the target is T4, rTAP1/TAP2a(E218M) (rat) (UniProt P36370).
T4 sequence (P36370 1-725 with E218M, looked up): T1 sequence (P36370 1-725)
T4 sequence (P36372 1-703 with E218M, looked up): T1 sequence (P36372 1-703 E218M)
In words: cross-linking.

The target in test [2] is T5, rTAP1/TAP2a(E218M/Q262R/S265P/L266F) (rat) (UniProt P36370).
T5 sequence (P36370 1-725 with E218M Q262R S265P L266F, looked up): T1 sequence (P36370 1-725)
T5 sequence (P36372 1-703 with E218M Q262R S265P L266F, looked up): T1 sequence (P36372 1-703 E218M) with Q262R, S265P, L266F
In words: cross-linking.

With TVDNK*TAYV, the “effect of mutation on transport efficiency versus wild type” value at rTAP1/TAP2a(E218M) is listed as “did not significantly affect”.
A word on the IC50: it is the concentration that inhibits the measured activity by half. Low readings indicate greater potency, high ones weaker potency. On to RYWANATKSR [RR], for which the IC50 at rTAP1/TAP2a (wild type) was 300 nM.
The Kd is the free concentration of one partner at which half of the binding sites on the other are occupied at equilibrium, for simple one-to-one binding. Low values mean higher affinity, high ones lower affinity. In the case of TVDNK(FITC′)CAYR [TVDNK*CAYR (TC6R), FITC-labeled], in test [1], the Kd was 187 nM.
On to TVDNK(FITC′)CAYV [TVDNK*CAYV (TC6V), FITC-labeled], for which the Kd was found to be 339 nM in the test with rTAP1/TAP2a(E218M) (rat), 417 nM in test [1] and 107 nM in test [2].
As for TVDNKTAYR […, unlabeled competitor peptide], the IC50 in test [1] is greater than 2000 nM.

Source of the values: PMC4681580 (Journal of immunology (Baltimore, Md. : 1950), 2015).
